The results in this text go back to ChEMBL document CHEMBL1132919, “Structure-activity studies for a novel series of tricyclic substituted hexahydrobenz[e]isoindole alpha(1A) adrenoceptor antagonists as potential agents for the symptomatic treatment of benign prostatic hyperplasia (BPH)” (J Med Chem, 2000).

The target in experiment [1] is T1, Alpha-1A adrenergic receptor (Rattus norvegicus, UniProt P43140).
T1 sequence (P43140 whole entry): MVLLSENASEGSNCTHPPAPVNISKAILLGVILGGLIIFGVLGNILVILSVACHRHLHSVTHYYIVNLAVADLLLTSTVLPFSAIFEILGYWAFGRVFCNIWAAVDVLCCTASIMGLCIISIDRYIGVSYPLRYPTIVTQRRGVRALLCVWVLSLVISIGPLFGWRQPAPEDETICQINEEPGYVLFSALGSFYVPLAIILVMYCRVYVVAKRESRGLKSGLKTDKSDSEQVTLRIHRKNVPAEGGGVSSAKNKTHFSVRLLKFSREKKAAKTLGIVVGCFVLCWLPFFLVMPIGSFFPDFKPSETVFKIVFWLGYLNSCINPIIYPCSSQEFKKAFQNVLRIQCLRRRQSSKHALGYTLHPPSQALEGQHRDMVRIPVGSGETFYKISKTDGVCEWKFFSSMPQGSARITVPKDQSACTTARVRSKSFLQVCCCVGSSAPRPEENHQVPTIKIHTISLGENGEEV
The experiment is described as follows: In vitro binding affinity using [3H]prazosin as radioligand against alpha-1A adrenergic receptor. A digest of the protocol:
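Binding to pharmacologically defined α1A site in rat submaxillary gland membranes; [3H]-prazosin ~200 pM, nonspecific binding with 10^-5 M phentolamine (final); ~0.1 mg protein per tube in 50 mM Tris-HCl pH 7.4, 60 min at 25 °C.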

Experiment [2] concerns the target T2, Alpha-1D adrenergic receptor (Rattus norvegicus, UniProt P23944).
T2 sequence (P23944 whole entry): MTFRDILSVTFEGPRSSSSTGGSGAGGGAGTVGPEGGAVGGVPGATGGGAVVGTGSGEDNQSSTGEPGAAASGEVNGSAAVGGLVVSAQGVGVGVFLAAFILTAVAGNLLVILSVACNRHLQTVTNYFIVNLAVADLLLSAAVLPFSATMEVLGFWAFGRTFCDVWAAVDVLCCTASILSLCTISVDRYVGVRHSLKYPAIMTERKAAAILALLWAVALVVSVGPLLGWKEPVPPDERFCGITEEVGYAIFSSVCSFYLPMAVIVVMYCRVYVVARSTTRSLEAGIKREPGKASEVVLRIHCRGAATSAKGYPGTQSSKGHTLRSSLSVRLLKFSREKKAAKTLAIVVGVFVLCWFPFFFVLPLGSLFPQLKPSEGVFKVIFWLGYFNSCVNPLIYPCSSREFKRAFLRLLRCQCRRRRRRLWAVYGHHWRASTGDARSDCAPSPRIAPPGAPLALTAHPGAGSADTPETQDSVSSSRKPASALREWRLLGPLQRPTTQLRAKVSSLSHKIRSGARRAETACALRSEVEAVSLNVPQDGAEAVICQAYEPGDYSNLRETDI
The experiment can be described thus: In vitro binding affinity using [3H]prazosin as radioligand against alpha-1D adrenergic receptor expressed in LTK cell. Type of experiment: cell-based. A digest of the protocol: (§1)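 Membranes from mouse LTK- fibroblasts stably expressing cloned hamster α1B or rat α1D, grown in roller bottles, frozen in liquid N2 and stored at -70 °C. Incubated with [3H]-prazosin ~200 pM, ~0.1 mg protein per tube, in 50 mM Tris-HCl pH 7.4 for 60 min at 25 °C; nonspecific binding defined by 10^-5 M phentolamine (final).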

The next experiment is filed under the species Cricetulus griseus. The experiment can be described thus: Ratio between Ki(alpha-1b)/Ki(alpha1A).
The target of experiment [3] is T3, Alpha-1B adrenergic receptor (Mesocricetus auratus, UniProt P18841).
T3 sequence (P18841 whole entry): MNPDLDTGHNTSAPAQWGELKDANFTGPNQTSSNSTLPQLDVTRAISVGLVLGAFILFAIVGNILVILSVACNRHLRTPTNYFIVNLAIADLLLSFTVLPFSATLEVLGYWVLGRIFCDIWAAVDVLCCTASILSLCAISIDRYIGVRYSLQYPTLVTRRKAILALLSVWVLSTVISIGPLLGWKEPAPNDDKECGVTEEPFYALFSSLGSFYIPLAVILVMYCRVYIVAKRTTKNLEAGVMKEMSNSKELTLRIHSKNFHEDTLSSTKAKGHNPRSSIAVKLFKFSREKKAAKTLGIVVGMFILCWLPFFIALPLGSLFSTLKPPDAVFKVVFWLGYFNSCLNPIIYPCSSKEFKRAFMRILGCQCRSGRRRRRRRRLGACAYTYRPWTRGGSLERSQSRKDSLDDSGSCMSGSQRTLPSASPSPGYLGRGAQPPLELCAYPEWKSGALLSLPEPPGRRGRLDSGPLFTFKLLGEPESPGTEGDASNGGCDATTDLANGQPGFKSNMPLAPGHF
The experiment can be described thus: In vitro binding affinity using [3H]prazosin as radioligand against alpha-1B adrenergic receptor expressed in LTK cell. Type of experiment: cell-based. A digest of the protocol:
as §1

Broadly, the Ki is the dissociation constant of the complex between target and ligand, obtained from inhibition or displacement. A high value points to lower affinity.

On to `COc1cnc2sc3c(=O)n(CCN4C[C@@H]5CCc6c(OC)cccc6[C@@H]5C4)c(=O)[nH]c3c2n1`, for which the Ki in experiment [1] stood at 0.35 nM; in experiment [2], 1.1 nM; in experiment [3] it was 3.73 nM. The Selectivity ratio in the experiment filed under Cricetulus griseus came out at 10.6.
The like results for `COc1cccc2c1CC[C@H]1CN(CCn3c(=O)[nH]c4c(sc5c(OC)ccnc54)c3=O)C[C@@H]21` were, in that order, 0.79 nM, 1.41 nM, 6.69 nM and 8.45.
The like results for `COc1cccc2c1CC[C@H]1CN(CCn3c(=O)[nH]c4c(sc5ncc(-c6ccccc6)nc54)c3=O)C[C@@H]21` were, in that order, 3.91 nM, 19.8 nM, 120 nM and 30.7.
The like results for `COc1cccc2c1CC[C@H]1CN(CCn3c(=O)[nH]c4c(sc5cc(C#N)ccc54)c3=O)C[C@@H]21` were, in that order, 0.4 nM, 0.74 nM, 6.2 nM and 15.5.
For the compound `COc1cccc2c1CC[C@H]1CN(CCn3c(=O)[nH]c4c(sc5cccc(Cl)c54)c3=O)C[C@@H]21`, the Ki in experiment [1] came to 0.51 nM; in experiment [2], 1.32 nM; in experiment [3], 3.15 nM. In addition, the Selectivity ratio in the experiment listed under Cricetulus griseus stood at 6.17.
For `COC(=O)c1ccc2sc3c(=O)n(CCN4C[C@@H]5CCc6c(OC)cccc6[C@@H]5C4)c(=O)[nH]c3c2c1`, the Ki worked out at 4.75 nM in experiment [1], 2.84 nM in experiment [2] and 14.3 nM in experiment [3]. Further, the Selectivity ratio in the experiment filed under Cricetulus griseus is 3.01.
Turning to `COc1cccc2c1CC[C@H]1CN(CCn3c(=O)[nH]c4c(sc5cccc(C)c54)c3=O)C[C@@H]21`, the Ki in experiment [1] came out at 1.29 nM; in experiment [2], 0.88 nM; in experiment [3], 6.95 nM. Besides, the Selectivity ratio in the experiment listed under Cricetulus griseus came out at 5.38.
For `COc1cccc2c1CCC1CN(CCn3c(=O)[nH]c4c(sc5ccccc54)c3=O)CC21` (stereo in doubt; 21) [listing 1 of 2 here], the Ki in experiment [1] turned out to be 1.08 nM; in experiment [2], 0.63 nM; in experiment [3], 3.43 nM.
On to `COc1cccc2c1CC[C@H]1CN(CCn3c(=O)[nH]c4c(sc5ccc(C(=O)N(C)C)cc54)c3=O)C[C@@H]21`, for which the Ki came out at 0.28 nM in experiment [1], 0.63 nM in experiment [2] and 1.7 nM in experiment [3]. In addition, in the experiment listed under Cricetulus griseus, the Selectivity ratio is 6.07.
For `COc1cccc2c1CCC1CN(CCn3c(=O)[nH]c4c(sc5ccccc54)c3=O)CC21` (stereo in doubt; 18) [listing 1 of 2 here], the Selectivity ratio in the experiment listed under Cricetulus griseus worked out at 4.
Turning to `COc1cccc2c1CC[C@H]1CN(CCn3c(=O)[nH]c4c(sc5c(C#N)cccc54)c3=O)C[C@@H]21`, the figures for the Ki in experiment [1], in experiment [2] and in experiment [3] were 6.35 nM, 2.08 nM and 26.9 nM, respectively. In the experiment filed under Cricetulus griseus, the Selectivity ratio stood at 4.24.
The like results for `COc1cccc2c1CC[C@H]1CN(CCn3c(=O)[nH]c4c(sc5ccc(C#N)cc54)c3=O)C[C@@H]21` were, in that order, 1.64 nM, 0.59 nM, 14.3 nM and 8.7.
The like results for `COc1cccc2c1CC[C@H]1CN(CCn3c(=O)[nH]c4c(sc5cc(C(N)=O)ccc54)c3=O)C[C@@H]21` were, in that order, 0.29 nM, 0.27 nM, 0.86 nM and 2.9.
`COc1cccc2c1CCC1CN(CCn3c(=O)[nH]c4c(sc5ccccc54)c3=O)CC21` (stereo in doubt; 18) [listing 2 of 2 here]: the inhibition constant Ki in experiment [1] was 0.64 nM; in experiment [2], 0.37 nM; in experiment [3], 2.57 nM.
On to `COc1cccc2c1CC[C@H]1CN(CCn3c(=O)[nH]c4c(sc5ccc(C(N)=O)cc54)c3=O)C[C@@H]21`, for which the figures for the inhibition constant Ki in experiment [1], in experiment [2] and in experiment [3] were 0.52 nM, 0.51 nM and 6.34 nM, respectively. In addition, the Selectivity ratio in the experiment listed under Cricetulus griseus was 12.2.
The like results for `COc1cccc2c1CC[C@H]1CN(CCn3c(=O)[nH]c4c(sc5nc(C)cnc54)c3=O)C[C@@H]21` were, in that order, 0.49 nM, 2.31 nM, 13.5 nM and 27.5.
The like results for `COc1cccc2c1CCC1CN(CCn3c(=O)[nH]c4c(oc5ccccc54)c3=O)CC21` (cis isomer) were, in that order, 2.17 nM, 0.68 nM, 5.39 nM and 2.48.
As for `COc1cccc2c1CC[C@H]1CN(CCn3c(=O)[nH]c4c(sc5ccccc54)c3=O)C[C@@H]21` (stereo in doubt; 23), in the experiment listed under Cricetulus griseus, the Selectivity ratio worked out at 1.55.
Still for that read-out and setting: with `COc1cccc2c1CC[C@H]1CN(CCn3c(=O)[nH]c4c(sc5ccccc54)c3=O)C[C@@H]21` (stereo in doubt; 22) the figure was 5.57.
As to `COc1ccc2sc3c(=O)n(CCN4C[C@@H]5CCc6c(OC)cccc6[C@@H]5C4)c(=O)[nH]c3c2n1`, the Ki in experiment [1] came out at 0.66 nM; in experiment [2], 1.1 nM; in experiment [3], 3 nM. For the same compound, the Selectivity ratio in the experiment listed under Cricetulus griseus is 4.5.
The like results for `COc1cccc2c1CC[C@H]1CN(CCn3c(=O)[nH]c4c(sc5cccc(OC)c54)c3=O)C[C@@H]21` were, in that order, 0.77 nM, 1.07 nM, 3.1 nM and 4.
`COc1cccc2c1CC[C@H]1CN(CCn3c(=O)[nH]c4c(sc5nc(-c6ccccc6)cnc54)c3=O)C[C@@H]21`: the Ki turned out to be 153 nM in experiment [1], 160 nM in experiment [2] and 1850 nM in experiment [3]. In addition, in the experiment filed under Cricetulus griseus, the Selectivity ratio turned out to be 12.
In the case of `COc1cccc2c1CC[C@H]1CN(CCn3c(=O)[nH]c4c(sc5ncncc54)c3=O)C[C@@H]21`, the Ki is 0.68 nM in experiment [1], 2.08 nM in experiment [2] and 15.5 nM in experiment [3]. Moreover, the Selectivity ratio in the experiment filed under Cricetulus griseus was found to be 22.8.
The like results for `COc1cccc2c1CC[C@H]1CN(CCn3c(=O)[nH]c4c(sc5ccncc54)c3=O)C[C@@H]21` were, in that order, 0.33 nM, 0.28 nM, 4.63 nM and 14.
Take `COc1cccc2c1CC[C@H]1CN(CCn3c(=O)[nH]c4c(sc5c(Cl)cccc54)c3=O)C[C@@H]21`: the Ki in experiment [1] was determined as 98.9 nM; in experiment [2] it was 25 nM; in experiment [3] it was 1220 nM. In addition, the Selectivity ratio in the experiment listed under Cricetulus griseus came to 12.3.
The like results for `COc1cccc2c1CC[C@H]1CN(CCn3c(=O)[nH]c4c(sc5cnccc54)c3=O)C[C@@H]21` were, in that order, 0.53 nM, 0.37 nM, 3.33 nM and 6.28.
The like results for `COc1cccc2c1CC[C@H]1CN(CCn3c(=O)[nH]c4c(sc5cccc(C#N)c54)c3=O)C[C@@H]21` were, in that order, 3.3 nM, 6.6 nM, 35.8 nM and 10.8.
On to `COc1cccc2c1CC[C@H]1CN(CCn3c(=O)[nH]c4c(sc5ccc([N+](=O)[O-])cc54)c3=O)C[C@@H]21`, for which the Ki in experiment [1] is 1.28 nM; in experiment [2], 1.31 nM; in experiment [3], 8.49 nM. In the experiment listed under Cricetulus griseus, the Selectivity ratio was 6.64.
For `COc1cccc2c1CCC1CN(CCn3c(=O)[nH]c4c(sc5ccccc54)c3=O)CC21` (stereo in doubt; 21) [listing 2 of 2 here], the Selectivity ratio in the experiment listed under Cricetulus griseus is 3.17.
